Compounds with a hit are over-represented: about 3.1% of the library has one in this group of screens.
PREPL inhibitor = human PREPL enzyme inhibition. AID 2751. inhibition, % at 5.96 µM. recombinant PREPL, fluorescence polarization activity-based probe. Q4J6C6. 0.68% of 320,000 active; in the data active = inhibition above about 43%
Target sequence (Q4J6C6 whole entry, looked up): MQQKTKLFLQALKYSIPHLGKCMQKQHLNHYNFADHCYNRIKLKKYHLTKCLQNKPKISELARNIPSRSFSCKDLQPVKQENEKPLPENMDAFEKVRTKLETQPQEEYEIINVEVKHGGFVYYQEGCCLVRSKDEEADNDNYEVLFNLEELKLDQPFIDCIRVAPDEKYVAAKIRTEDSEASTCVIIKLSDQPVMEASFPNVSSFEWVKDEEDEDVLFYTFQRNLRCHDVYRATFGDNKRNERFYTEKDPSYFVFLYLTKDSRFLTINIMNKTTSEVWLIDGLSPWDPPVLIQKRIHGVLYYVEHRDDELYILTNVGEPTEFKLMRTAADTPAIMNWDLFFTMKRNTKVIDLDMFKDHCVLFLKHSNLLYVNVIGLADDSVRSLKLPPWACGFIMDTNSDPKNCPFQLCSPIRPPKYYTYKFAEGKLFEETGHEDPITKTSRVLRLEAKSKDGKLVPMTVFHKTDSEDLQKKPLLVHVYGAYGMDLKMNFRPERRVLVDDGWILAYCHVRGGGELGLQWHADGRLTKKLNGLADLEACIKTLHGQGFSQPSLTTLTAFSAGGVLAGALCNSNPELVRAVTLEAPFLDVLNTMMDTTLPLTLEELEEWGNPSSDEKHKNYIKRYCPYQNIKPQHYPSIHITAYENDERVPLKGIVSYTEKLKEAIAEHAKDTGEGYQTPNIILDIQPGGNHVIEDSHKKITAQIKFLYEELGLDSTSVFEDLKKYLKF
UBC13 polyUb = blocks human UBC13 polyubiquitin chain formation | P61088 | TR-FRET | inhibition, % at 20 µM | 0.47% of 330,000 active | AID 485273; in the data active = inhibition above about 45%, passing the limit was not always enough
Apaf-1 inh = human Apaf-1 inhibition | inhibition, % at 20 µM | O14727 | AID 489030 | 0.71% of 330,000 active | reconstituted apoptosome caspase-3 activity, DEVD-Rh110 fluorescence; active = inhibition of at least 40% at 20 µM
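Material: reconstituted apoptosome with Apaf-1, cytochrome c, caspase-9, procaspase-3, dATP. Technique: Rh110 fluorescence intensity. Buffer or medium: pH 7.5 Hepes buffer with CHAPS, BSA, DTT. Times: 30 min plus 50 min, RT.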
MEKK2 WT-MEK5 = raises or lowers MEK5 binding to wildtype human MEKK2 PB1 domain; bead flow cytometry, Alexa488-MEK5 binding to MEKK2 WT; actives lie on both sides; Q9Y2U5; binding response (% of control), % at 10 µM; 1.1% of 290,000 active; in the data active = binding response below about 67% or above about 130%
MEKK3 PB1 HTS = modulators (inhibitors or enhancers) of MEK5 binding to human MEKK3 PB1 domain; bead-based flow cytometry, Alexa488-MEK5 binding to MEKK3; actives lie on both sides; 0 = blocked by unlabeled MEK5, 100 = vehicle; Q99759; 1.4% of 290,000 active; binding response (% of control), % at 10 µM;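 active = binding response more than 3 SD above or below the average of its plate-row segment, actives on both sides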;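 also: Alexa488 bead fluorescence after subtracting the streptavidin-only scavenger bead signal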
MEKK2 mut-MEK5 = signal of MEK5 binding to mutant human MEKK2 PB1 domain; bead flow cytometry, Alexa488-MEK5 binding to MEKK2 mutant; percent response, % at 10 µM; 0.35% of 290,000 active; AID 1530; in the data active = percent response above about 24%, passing the limit was not always enough
MEKK2wt confirm = raises or lowers MEK5 binding to wildtype human MEKK2, retest. shares compounds with MEKK3 PB1 HTS. bead flow cytometry, Alexa488-MEK5 binding to MEKK2 WT; actives lie on both sides. 2.4% of 5,900 active. AID 1892. binding response (% of control), % at 10 µM; in the data active = binding response below about 16% or above about 210%; inactive = in between
MEKK2mut confirm = signal of MEK5 binding to mutant human MEKK2, retest; AID 1893; percent response, % at 10 µM; bead flow cytometry, Alexa488-MEK5 binding to MEKK2 mutant; shares compounds with MEKK3 PB1 HTS; 2% of 5,900 active; in the data active = percent response mostly above about 71%, no sharp cut-off; inactive = mostly below about 38%;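 also: higher means compound restores mutant binding toward wildtype level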
MEKK3-MEK5 inh = confirmation of inhibitors of MEK5 binding to human MEKK3; shares compounds with MEKK3 PB1 HTS; bead flow cytometry, Alexa488-MEK5 binding to MEKK3; active compounds read low; binding response (% of control), % at 10 µM; 1.8% of 5,900 active; AID 1894;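 active = binding response below 72% of control, or above a set upper limit, though filed actives all read lower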;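 also: lower values mean stronger disruption of MEK5 binding to MEKK3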
Each line names hits and unclear results; the compound was inactive in the other large screens (follow-up assays come after a bar, where shown); [ ] = remark or other dose.

CCCSc1nc(N)c2c3c(sc2n1)CN(C)CC3	none (no result: MEKK2 WT-MEK5, MEKK3 PB1 HTS, MEKK2 mut-MEK5)
O=C1c2cc(CO)cc(O)c2C(=O)c2c(O[C@@H]3OC(CO)[C@@H](O)[C@@H](O)[C@@H]3O)cccc21 (some centres undefined)	none
CC(C)Oc1ccc(C(=O)Nc2ccc(N3CCCC3)cc2)cc1	none
Cc1ccc(CN2CCSc3ccc(C(=O)NCCCN4CCOCC4)cc32)cc1	none
COc1cc2cc(C(=O)N(C)C3CCS(=O)(=O)C3)[nH]c2cc1OC (centres undefined)	none
CN(C)S(=O)(=O)c1cccc(NC(=S)Nc2cc(Cl)cc(Cl)c2)c1	MEKK2 WT-MEK5 150.0 | MEKK2wt confirm inactive | MEKK2mut confirm inactive | MEKK3-MEK5 inh inactive
CSc1nnc(-c2nnc(SC)n2-c2ccccc2)n1-c1ccccc1	MEKK2 WT-MEK5 35.0[inhibitor], MEKK3 PB1 HTS 22.0[inhibitor] | MEKK2wt confirm inactive | MEKK2mut confirm inactive | MEKK3-MEK5 inh inactive
COc1ccc(S(=O)(=O)NNC(=O)Nc2ccc(C)cc2C)c(OC)c1	none
CCOc1ccc(NC(=O)COC(=O)CCN2C(=O)C3CC=CCC3C2=O)cc1OCC (centres undefined)	none (no result: MEKK2 WT-MEK5, MEKK3 PB1 HTS, MEKK2 mut-MEK5)
O=C(CCC(=O)Nc1ccc(Cl)cc1Cl)NNC(=O)[C@@H]1CCCC[C@@H]1C(=O)O	MEKK2 WT-MEK5 1.0[inhibitor], MEKK3 PB1 HTS 1.0[inhibitor] (no result: UBC13 polyUb, Apaf-1 inh) | MEKK2wt confirm inactive | MEKK2mut confirm inactive | MEKK3-MEK5 inh inactive
CC(NC(=O)COc1ccc(S(=O)(=O)N2CCOCC2)cc1)c1ccccc1 (centres undefined)	none (no result: MEKK2 WT-MEK5, MEKK3 PB1 HTS, MEKK2 mut-MEK5)
Cc1csc(NC(=O)c2sc3nc(-c4cccs4)ccc3c2N)n1	MEKK2 WT-MEK5 66.0[inhibitor] | MEKK2wt confirm inactive | MEKK2mut confirm inactive | MEKK3-MEK5 inh inactive
CCOC(=O)c1c(C)oc2cc(Cl)c(O)c(CN(C)C)c12	MEKK3 PB1 HTS 128.0 | MEKK2wt confirm inactive | MEKK2mut confirm inactive | MEKK3-MEK5 inh inactive
O=C(NCCS(=O)(=O)c1ccc(Br)cc1)c1c(F)cccc1F	none
CCCOc1ccc(C(=O)NCC(c2ccco2)N(C)C)cc1OC (centres undefined)	none
COc1ccc(C(C(=O)NC2CCCCC2)N(C(=O)c2sc(C)nc2C)c2ccc(OC)cc2)cc1 (centres undefined)	MEKK3 PB1 HTS 46[inhibitor] | MEKK2wt confirm inactive | MEKK2mut confirm inactive | MEKK3-MEK5 inh inactive
Cc1ccc2c(c1)c1c(n2CC(O)Cn2c(C)nc3ccccc32)CCCC1 (centres undefined)	MEKK2 mut-MEK5 27.0 | MEKK2wt confirm inactive | MEKK2mut confirm inactive | MEKK3-MEK5 inh inactive
CN(Cc1ccc(Br)cc1)CC(O)COc1cccc(Br)c1 (centres undefined)	none
Cc1nc2c3ccccc3n(Cc3ccccc3F)c2s1	none
COc1ccc(OC)c(C2C(C(=O)c3cccs3)=C(O)C(=O)N2CCN2CCOCC2)c1 (centres undefined)	none (no result: PREPL inhibitor)
Cn1nc(-c2ccc(Cl)cc2)cc1NC(=O)CC(C)(C)CC(=O)O	MEKK3 PB1 HTS 129 | MEKK2wt confirm inactive | MEKK2mut confirm inactive | MEKK3-MEK5 inh inactive
CCOC(=O)C1(CCOc2ccccc2)CCN(Cc2cc(OC)c3c(c2)OCO3)CC1	MEKK2 WT-MEK5 145 | MEKK2wt confirm inactive | MEKK2mut confirm inactive | MEKK3-MEK5 inh inactive
Nc1c(-c2ccccc2)cnn1-c1ccc(C(=O)O)cc1	MEKK3 PB1 HTS 82.0[inhibitor] | MEKK2wt confirm inactive | MEKK2mut confirm inactive | MEKK3-MEK5 inh inactive
CCC(CO)Oc1cc(NCc2ccccc2)c2ncn(C(C)C)c2c1 (centres undefined)	none (no result: MEKK2 WT-MEK5, MEKK3 PB1 HTS, MEKK2 mut-MEK5)
O=C(NC1=NCCS1)C1COc2ccccc2O1 (centres undefined)	MEKK2 WT-MEK5 -1.0[inhibitor], MEKK3 PB1 HTS 1.0[inhibitor] | MEKK2wt confirm inactive | MEKK2mut confirm inactive | MEKK3-MEK5 inh inactive
O=C(Nc1nccs1)c1ccc(-c2ccc(Cl)cc2)o1	MEKK2 WT-MEK5 3.0[inhibitor], MEKK3 PB1 HTS 3.0[inhibitor] | MEKK2wt confirm inactive | MEKK2mut confirm inactive | MEKK3-MEK5 inh inactive
CC(c1ccccc1)N1C(=O)NC(NC(=O)c2cccnc2)(C(F)(F)F)C1=O (centres undefined)	MEKK2 WT-MEK5 0.0[inhibitor], MEKK3 PB1 HTS 0.0[inhibitor] | MEKK2wt confirm inactive | MEKK2mut confirm inactive | MEKK3-MEK5 inh inactive
COc1ccc(Cc2nnc(SCC(=O)Nc3ccccc3C#N)o2)cc1	none

Compound activity: PubChem BioAssay, several laboratories
